An excerpt weighted towards active compounds, which were near 2.7% of everything screened.
IMP-1 inhibitor: blocks Pseudomonas aeruginosa IMP-1 metallo-beta-lactamase; purified IMP-1, nitrocefin hydrolysis, epi-absorbance fluorescence; inhibition, % at 5.6 µM; 290,000 compounds, 0.45% hits;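 active means inhibition above the mean plus 3 SD of all compounds in the same screening run, cut at about 4.5% in these data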;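 further: 0% = IMP-1 with DMSO and 100% = DMSO wells lacking enzyme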
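System – purified recombinant IMP-1 beta-lactamase · Input – IMP-1 dispensed at 0.2 nM · Timing – 15 min preincubation plus 25 min reaction at 25 °C · Signal – Epi-absorbance fluorescence, 480 nm excitation, 530 nm emission · Measure – percent IMP-1 inhibition derived from blank-referenced optical density · Controls – Enzyme-plus-DMSO low control, enzyme-free DMSO high control · Replication – singlicate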
VIM-2 inhibitor: inhibitors of Pseudomonas aeruginosa VIM-2 metallo-beta-lactamase | AID 1527 | purified VIM-2, nitrocefin hydrolysis, epi-absorbance fluorescence | 290,000 compounds, 0.89% hits | inhibition, % at 5.6 µM;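 active means inhibition above the mean of all tested compounds plus 3 SD, cutoff set per screening run, cut at about 7.5% in these data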;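 further: red hydrolysis product quenches plate fluorescence so inhibitors raise well fluorescence; 0% = enzyme with DMSO and 100% = DMSO without enzyme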
PfM18AAP inh: PfM18AAP enzyme inhibition; inhibition, % at 7.35 µM; 290,000 compounds, 1.2% hits; AID 1822; recombinant PfM18AAP, H-Glu-NHMec fluorogenic cleavage;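 active means inhibition above the campaign mean inhibition over all tested compounds plus 3 SD, cut at about 28% in these data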;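 further: 0% = plate median of test compound wells and 100% = 2 mM ZnCl2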
CTSL1 counter: cathepsin L1 inhibition, PFM18AAP counter-screen; recombinant F. hepatica cathepsin L1, Z-Leu-Arg-MCA fluorescence; inhibition, % at 5.96 µM; 300,000 compounds, 0.49% hits; AID 1906;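 active means inhibition above the mean of all tested compounds plus 3 SD, set per screening campaign, cut at about 17% in these data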;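 further: 0% = plate median of test compound wells and 100% = 1 µM Z-Phe-Ala-diazomethylketone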
* hit, by the source's call; x = not tested or not shown.

SMILES	IMP-1 inhibitor	VIM-2 inhibitor	PfM18AAP inh	CTSL1 counter
CC(C)(O)C(=O)NNC(=S)NCc1ccco1	-3	-1	42*	2
CCOc1ccc(Nc2cc(C)nc3ccc(C)cc23)cc1	x	x	x	1
Cc1cc([N+](=O)[O-])nn1Cc1ccc(C(=O)N/N=C/c2ccc(N(C)C)cc2)cc1	-2	-1	-4	4
O=C(O)/C=C/S(=O)(=O)c1ccc2ccccc2c1	-1	-1	-1	54*
O=C1CS/C(=C\[N+](=O)[O-])N1c1ccccc1	4.6*	1	3	4
C/C(=N\O)C(C)Oc1ccc(Cl)cc1 (stereo not given)	0	0	-14	2
CCOC(=O)C(C(=O)OCC)N(C#N)c1nc(C)cc(C)n1	-1	0	-2	21*
O=C(CSC1=NCCS1)Nc1ccnc2ccccc12	-4	0	-3	0
C/C(=N\NC(N)=S)C1(C)CCCCC1	-2	-3	-7	30*
COc1ccc(Nc2cc(C)nc3ccc(OC)cc23)cc1	-1	11*	-14	4
CCOC(=O)C(C(=O)OCC)N(C#N)c1nc(N(C)C)nc(N(C)C)n1	-2	0	-5	65*
COc1ccc(OC)c2c(=O)cc(C(=O)O)[nH]c12	-5	-2	10	-3
COC(=O)c1ccc2nc(C)cc(Nc3ccc(N(C)C)cc3)c2c1	-5	8.3*	-15	2
COc1cccc(C(=O)NC2CC3CCCC(C2)N3CC(=O)Nc2ccccc2)c1 (stereo not given)	28*	-1	-3	0
COc1ccc(OC)c2c(C)c(C)[nH]c12	0	8.2*	-8	-1
CC1=NN(C(N)=S)C(=O)C1N=Nc1ccc(F)cc1 (stereo not given)	-4	-5	14	x
Cc1ccc(S(=O)(=O)/N=C2\C=C(Nc3cccc(C(=O)O)c3)C(=O)c3ccccc32)c(C)c1	-7	-3	16	46*
CC(=O)c1ccc(Nc2cc(C)nc3c(C)cc(C)cc23)cc1	-3	8.0*	7	5
COc1ccc(NC(=O)CCl)cn1	-1	-2	-2	17*
O=C(NNc1c2ccccc2nc2ccccc12)c1ccccc1O	-2	-4	-5	2
CCC(=O)Nc1cccc(-c2cnc3ccccc3n2)c1	-2	0	-6	-1
Cc1ccc(C)c(/C=C/C(=O)c2ccccc(=O)c2O)c1	3	-4	25	-3
CCCC[n+]1c(C)sc2cc(OC)ccc21	-2	-4	24	-2
Nc1ccc2nc(-c3ccc(-c4nc5ccc(N)cc5[nH]4)cc3)[nH]c2c1	-4	-3	16	-2
COc1ccc(-n2nc(C(=O)NCC(=O)NCCN(C)C)c3ccccc3c2=O)cc1	-3	1	0	-3
SMILES	IMP-1 inhibitor	VIM-2 inhibitor	PfM18AAP inh	CTSL1 counter
CC(C)(C)c1ccc(/C=N/Nc2cccc(C(=O)O)c2)cc1	-1	-1	30*	-5
COCCC(=O)N(Cc1ccc2c(c1)OCO2)C(C(=O)NC1CCCCC1)c1ccncc1 (stereo not given)	-3	-3	30*	-1
CSCCC(=O)N1CCCC(N2CCN(c3cccc(C(F)(F)F)c3)CC2)C1 (stereo not given)	-4	-1	-1	-2
COc1ccc(/C=C/c2nc(S(=O)(=O)c3ccccc3)c(NCCCN(C)C)o2)cc1OC	-4	8.8*	7	0
Clc1ccc(Cl)c(OCc2cc(-c3ccccc3Cl)on2)c1	-3	-1	-12	19*
COc1ccc(O)c(/C=N/NC(=S)Nc2cccc(S(=O)(=O)N(C)C)c2)c1	-4	11*	26	2
CCC[n+]1c(C)sc2c(OC)ccc(OC)c21	0	-1	28*	1
O=C(COC(=O)C1C2CC3OC(=O)C1C3C2)Nc1ccccc1 (stereo not given)	-1	-4	7	6
CC(C)c1onc(C(=O)NCc2ccccc2)c1[N+](=O)[O-]	-3	-3	9	18*
Cc1cc(C)cc(COn2ccnc2)c1	-2	-3	-6	0
O=C(CCl)Nc1ccc(Oc2cnc3ccccc3n2)cc1	-2	-2	-2	23*
Cc1cc(C)c2nc(C)cc(Nc3ccc(C(=O)N(C)C)cc3)c2c1	-5	0	2	-1
Cc1ccccc1N(C(=O)c1snc(C(N)=O)c1N)C(C(=O)NCC1CCCO1)c1ccc(F)cc1 (stereo not given)	-1	-2	5	1
CCN(CC(=O)NCc1ccc(F)cc1)Cc1cc(=O)n2ccsc2n1	7.6*	-4	2	-1
CC(=O)Nc1ccc(NC(=O)Cn2nc(C(=O)Nc3ccc(C)cc3)ccc2=O)cc1	-4	-2	3	47*
COc1ccccc1CCNC(=O)C(=O)Nc1cc2c3c(c1)C(C)C(=O)N3CCC2 (stereo not given)	x	x	x	0
COc1cccc(/C=N/NC(=S)Nc2cccc(C(=O)O)c2)c1	-2	9.1*	29*	2
Cc1ccc2c(c1)Oc1ccc([N+](=O)[O-])cc1C(=O)N2	-2	1	-6	-1
CC(Nc1cccnc1)=C(C#N)C#N	0	-3	-5	-3
NS(=O)(=O)c1ccc2ccccc2c1	1	0	0	-1
CCc1ccccc1NC(=O)CCS(=O)(=O)c1ccc(OC)cc1	37*	-2	0	-5
c1csc(C2=Nn3c(nnc3-c3ccncc3)SC2)c1	-3	1	8	4
CCn1ccc(C(=O)Nc2ccsc2C(=O)OC)n1	0	6	-11	-1
CCOc1ccccc1NC(=O)CCC(=O)Nc1ccccc1OCC	0	-1	4	-2
Cc1ccc(NC(=O)NCc2cccn2C)cc1C	-4	-3	6	-1
SMILES	IMP-1 inhibitor	VIM-2 inhibitor	PfM18AAP inh	CTSL1 counter
Cc1nnc(-c2cnn(C)c2N)n1Cc1cccc(Cl)c1	-6	-3	-6	0
Nn1cnnc1N/N=C/c1cc(Br)cc(Br)c1O	-2	-3	52*	2
O=C1C(SCCO)=C(SCCO)C(=O)c2ccccc21	x	x	x	79*
CCOc1ccc(N2CC(C(=O)Nc3ccccc3C(=O)NC3CC3)CC2=O)cc1 (stereo not given)	-3	-4	-5	-3
COc1ccc(Br)cc1CN(C)C(=O)c1cnc(C)cn1	-3	-1	-8	-7
O=C(/C=C/c1ccc(Cl)cc1)c1cccnc1	-3	-3	15	1
Brc1ccc(C2=Nn3c(nnc3-c3ccncc3)SC2)cc1	-3	9.2*	1	x
Cc1ccc(-n2c(C)cc(/C=C3\NC(=O)NC3=O)c2C)c(C)c1	-3	-3	6	17*
N#CC1=C(N)SC(N)=C(C#N)C1CCC1CCCCC1	1	-4	32*	1
CC(NC(=S)Nc1c(Br)cccc1OC(F)F)C(C)(C)C (stereo not given)	-3	-2	-5	7
Cc1ccc(S(=O)(=O)/N=C2\C=C(Nc3cccc(C(=O)O)c3)C(=O)c3ccccc32)cc1	-6	1	6	63*
CN(C)CCN(C)Cc1c2ccccc2c(CN(C)CCN(C)C)c2ccccc12	-1	2	29*	0
